Measurements published in ChEMBL document CHEMBL5046314, “Repositioning of a Diaminothiazole Series Confirmed to Target the Cyclin-Dependent Kinase CRK12 for Use in the Treatment of African Animal Trypanosomiasis” (J Med Chem, 2022).
The source made the active and inactive calls. The rule behind the calls is not given here.

Columns and labels:
Trypanosoma vivax [1] = test: Antitrypanosomal activity against bloodstream Trypanosoma vivax STIB 719/ ILRAD 560 infected in NMRI mouse assessed as reduction in parasitemia at 10 mg/kg, sc administered for 4 days; format: functional; set-up: scale not given: the % may be the effect or the level left
Trypanosoma congolense [2] = test: Antitrypanosomal activity against bloodstream Trypanosoma congolense IL3000 infected in NMRI mouse assessed as reduction in parasitemia at 10 mg/kg, sc administered once daily for 4 days; format: functional; set-up: scale not given: the % may be the effect or the level left
Trypanosoma congolense [3] = test: Antitrypanosomal activity against bloodstream Trypanosoma congolense IL3000 infected in NMRI mouse assessed as reduction in parasitemia at 3 mg/kg, sc administered for 4 days; format: functional; set-up: scale not given: the % may be the effect or the level left; details: time 4 day
Trypanosoma vivax [4] = test: Antitrypanosomal activity against bloodstream Trypanosoma vivax STIB 719/ ILRAD 560 infected in NMRI mouse assessed as reduction in parasitemia at 3 mg/kg, sc administered for 4 days; format: functional; set-up: scale not given: the % may be the effect or the level left; details: time 4 day
Trypanosoma vivax [5] = test: Antitrypanosomal activity against bloodstream Trypanosoma vivax STIB 719/ ILRAD 560 infected in Fulani Zebu cattle assessed as reduction in parasitemia at 10 mg/kg, IM administered twice daily and measured after for 100 days; format: functional, organism-based; details: time 100.0 day
Summary of the method: (§1)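 Female Fulani Zebu cattle infected with the named strain received 10 mg/kg of the free base by IM injection. The vehicle was Kolliphor EL, N-methyl pyrrolidone, 2-pyrrolidone and 11% water. Dosing was once or twice 15 h apart. Saline vehicle controls got 0.2 mL/kg twice, 15 h apart. Animals were followed for 100 days after treatment to score cure.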

Trypanosoma vivax [6] = test: Antitrypanosomal activity against bloodstream Trypanosoma vivax STIB 719/ ILRAD 560 infected in Fulani Zebu cattle assessed as reduction in parasitemia at 10 mg/kg, IM administered as single dose monitered for 100 days; format: functional, organism-based; details: time 100.0 day; summary of the method: as §1
Trypanosoma congolense [7] = test: Antitrypanosomal activity against bloodstream Trypanosoma congolense IL3000 infected in Fulani Zebu cattle assessed as reduction in parasitemia at 10 mg/kg, IM administered as single dose monitered for 100 days; format: functional, organism-based; details: time 100.0 day; summary of the method: as §1
Trypanosoma congolense [8] = test: Antitrypanosomal activity against bloodstream Trypanosoma congolense IL3000 infected in NMRI mouse assessed as reduction in parasitemia at 10 to 100 ng/ml administered via sc implanted ALZET osmotic pumps for 48 hrs; format: functional, organism-based; details: dose 10-100 ng/ml
Trypanosoma vivax [9] = test: Antitrypanosomal activity against bloodstream Trypanosoma vivax STIB 719/ ILRAD 560 infected in NMRI mouse assessed as reduction in parasitemia at 10 mg/kg, sc administered for 2 days; format: functional; set-up: scale not given: the % may be the effect or the level left; details: time 2 day
Trypanosoma vivax [10] = test: Antitrypanosomal activity against bloodstream Trypanosoma vivax STIB 719/ ILRAD 560 infected in Fulani Zebu cattle assessed as reduction in parasitemia at 10 mg/kg, IM administered twice daily and measured after 4 days; format: functional, organism-based; details: time 4.0 day
[11] = tested on: Trypanosoma brucei brucei; test: Antitrypanosomal activity against bloodstream Trypanosoma brucei brucei infected in NMRI mouse assessed as parasite growth inhibition at 3 mg/kg, po BID for 4 days; format: functional; set-up: scale not given: the % may be the effect or the level left; details: time 4 day
Trypanosoma vivax [12] = test: Antitrypanosomal activity against bloodstream Trypanosoma vivax STIB 719/ ILRAD 560 infected in NMRI mouse assessed as reduction in parasitemia at 10 mg/kg, sc BID for 4 days and measured twice a week for 21 days; format: functional; set-up: scale not given: the % may be the effect or the level left; details: time 21 day
Trypanosoma vivax [13] = test: Antitrypanosomal activity against bloodstream Trypanosoma vivax STIB 719/ ILRAD 560 infected in NMRI mouse assessed as reduction in parasitemia at 3 mg/kg, sc QD for 4 days and measured twice a week for 21 days; set-up: scale not given: the % may be the effect or the level left; details: time 21 day
Trypanosoma vivax [14] = test: Antitrypanosomal activity against bloodstream Trypanosoma vivax STIB 719/ ILRAD 560 infected in NMRI mouse assessed as reduction in parasitemia at 30 mg/kg, sc administered as single dose and measured twice a week for 21 days; format: functional; set-up: scale not given: the % may be the effect or the level left; details: time 21 day
Trypanosoma congolense [15] = test: Antitrypanosomal activity against bloodstream Trypanosoma congolense KONT 2/133 infected in Friesian-Holstein calf assessed as reduction in parasitemia at 5 mg/kg, sc BID and measured after 3 days; format: functional, organism-based; details: time 3.0 day

CC(C)CS(=O)(=O)N[C@H]1CC[C@H](Nc2nc(N)c(C(=O)c3c(F)cc(CN4CCCC4)cc3F)s2)CC1.Cl
Activity (Trypanosoma vivax [1]; time 4 day): 100%

CC(C)CS(=O)(=O)N[C@H]1CC[C@H](Nc2nc(N)c(C(=O)c3c(F)cc(CN4CCN(C)CC4)cc3F)s2)CC1
Activity (Trypanosoma vivax [1]; time 4.0 day): inactive

CNCc1cc(F)c(C(=O)c2sc(N[C@H]3CC[C@H](NS(=O)(=O)CC(C)C)CC3)nc2N)c(F)c1.Cl
Activity (Trypanosoma vivax [1]; time 4 day): 100% | Activity (Trypanosoma congolense [2]; time 4 day): 100%

CC(C)CS(=O)(=O)N[C@H]1CC[C@H](Nc2nc(N)c(C(=O)c3c(Cl)cccc3Cl)s2)CC1
Activity (Trypanosoma congolense [3]): 100% | Activity (Trypanosoma vivax [4]): 100%

CC(C)CS(=O)(=O)N[C@H]1CC[C@H](Nc2nc(N)c(C(=O)c3c(F)cc(CN(C)C)cc3F)s2)CC1
Activity (Trypanosoma vivax [5]): inactive | Activity (Trypanosoma vivax [6]): inactive | Activity (Trypanosoma congolense [7]): inactive | Activity (Trypanosoma vivax [1]; time 4 day): 100% | Activity (Trypanosoma congolense [8]): Active | Activity (Trypanosoma vivax [9]): 100% | Activity (Trypanosoma congolense [2]; time 4 day): 100% | Activity (Trypanosoma vivax [4]): 100% | Activity (Trypanosoma vivax [10]): inactive

CC(C)CS(=O)(=O)N[C@H]1CC[C@H](Nc2nc(N)c(C(=O)c3c(F)cccc3F)s2)CC1
Activity [11]: 100% | Activity (Trypanosoma vivax [12]): 100% | Activity (Trypanosoma vivax [13]): 100% | Activity (Trypanosoma vivax [14]): 100% | Activity (Trypanosoma congolense [15]): Active

CC(C)CS(=O)(=O)N[C@H]1CC[C@H](Nc2nc(N)c(C(=O)c3c(F)cc(CN4CCOCC4)cc3F)s2)CC1
Activity (Trypanosoma vivax [1]; time 4.0 day): inactive | Activity (Trypanosoma congolense [2]; time 4.0 day): inactive
